ChEMBL document CHEMBL4229382, “Phenylthiazoles with tert-Butyl side chain: Metabolically stable with anti-biofilm activity” (Eur J Med Chem, 2018)
Converted amounts (≈) assume the structure as drawn. The source made the active and inactive calls. The calls are words filed in the database; no cut-off is given here.

What was measured:
Staphylococcus aureus [1] = assay: Inhibition of biofilm formation in methicillin-resistant Staphylococcus aureus NRS384 USA300 after 24 hrs by crystal violet staining-based spectrophotometric analysis
Staphylococcus aureus [2] = assay: Antibacterial activity against methicillin-resistant Staphylococcus aureus NRS123 USA400 assessed as change in MIC after 14 serial passages by broth microdilution assay
[3] = Terminal phase volume of distribution at steady state in Sprague-Dawley rat at 5 uM, iv administered as bolus dose by LC-MS/MS analysis; format: ADME, organism-based; details: in vivo, read-out: Vbeta
Outline: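 Male naïve Sprague–Dawley rats (n = 3) given tail-vein IV bolus of a 5 µM solution; blood taken into EDTA-K2 over 12 h; plasma protein-precipitated with acetonitrile and measured by LC/MS/MS; parameters from two-compartmental analysis.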

Staphylococcus aureus [4] = assay: Antibacterial activity against methicillin-resistant Staphylococcus aureus 2658 RCMB after 18 hrs by broth microdilution assay; format: functional
Outline: (§1)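 Broth microdilution: inoculum from 0.5 McFarland suspension diluted to about 5 × 10^5 CFU/mL. Media were cation-adjusted Mueller-Hinton broth for staphylococci, brain heart infusion for E. faecium, and tryptone soya broth for E. faecalis, S. pneumoniae and L. monocytogenes.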

Caco-2 = assay: Cytotoxicity against human Caco2 cells at 32 ug/ml after 2 hrs by MTS assay; format: cell-based; details: caco-2, 2 h
Outline: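 Caco-2 cells grown in DMEM with 20% FBS, non-essential amino acids and penicillin-streptomycin, 37 °C, 5% CO2; exposed in triplicate to compounds (16, 32, 64 µg/mL) for 2 h; MTS added, 4 h further incubation, OD490 read; viability as percent of DMSO-treated controls; two independent experiments.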

Staphylococcus aureus [5] = assay: Inhibition of biofilm formation in methicillin-resistant Staphylococcus aureus NRS384 USA300 at 2 times MIC after 24 hrs by crystal violet staining-based spectrophotometric analysis relative to control; design: scale not given: the % may be the effect or the level left
Staphylococcus aureus [6] = assay: Antibacterial activity against methicillin-resistant Staphylococcus aureus NRS123 USA400 assessed as reduction in bacterial growth after 2 to 4 hrs by time kill assay; format: functional, organism-based
Outline: (§2)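 Samples taken at 0, 2, 4, 6, 8, 12 and 24 h were serially diluted in PBS, plated on TSA and incubated ≥18 h for viable CFU/mL. DMSO was the negative control; two independent experiments.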

Staphylococcus aureus [7] = assay: Inhibition of biofilm formation in methicillin-resistant Staphylococcus aureus NRS384 USA300 at 1 time MIC after 24 hrs by crystal violet staining-based spectrophotometric analysis relative to control; design: scale not given: the % may be the effect or the level left
Staphylococcus aureus [8] = assay: Antibacterial activity against methicillin-sensitive Staphylococcus aureus NRS107 after 18 hrs by broth microdilution assay; format: functional; details: NRS107, 18 h
Outline: as §1

Staphylococcus aureus [9] = assay: Antibacterial activity against methicillin-sensitive Staphylococcus aureus ATCC 6538 after 18 hrs by broth microdilution assay; format: functional; details: ATCC 6538, 18 h
Outline: as §1

Streptococcus pneumoniae [10] = assay: Antibacterial activity against methicillin-resistant Streptococcus pneumoniae ATCC 700677 after 18 hrs by broth microdilution assay; format: functional; details: ATCC 700677, 18 h
Outline: as §1

Enterococcus faecalis [11] = assay: Antibacterial activity against vancomycin-resistant Enterococcus faecalis ATCC 51299 after 18 hrs by broth microdilution assay; format: functional; details: ATCC 51299, 18 h
Outline: as §1

Streptococcus pneumoniae [12] = assay: Bactericidal activity against methicillin-resistant Streptococcus pneumoniae ATCC 700677 incubated fo 18 hrs followed by re-plating on tryptic soy agar plates at 37 degC for 18 hrs by broth microdilution assay; format: functional; details: ATCC 700677, 18 h
[13] = Safety index, ratio of cytotoxicity against human Caco2 cells at 32 ug/ml after 2 hrs by MTS assay to antibacterial activity against methicillin-resistant Staphylococcus aureus; format: toxicity, cell-based; details: Caco-2 cells
Enterococcus faecium [14] = assay: Bactericidal activity against vancomycin-resistant Enterococcus faecium ATCC 700221 incubated fo 18 hrs followed by re-plating on tryptic soy agar plates at 37 degC for 18 hrs by broth microdilution assay; details: ATCC 700221, 18 h
Streptococcus pneumoniae [15] = assay: Bactericidal activity against cephalosporin-resistant Streptococcus pneumoniae ATCC 51916 incubated fo 18 hrs followed by re-plating on tryptic soy agar plates at 37 degC for 18 hrs by broth microdilution assay; format: functional; details: ATCC 51916, 18 h
Enterococcus faecalis [16] = assay: Bactericidal activity against vancomycin-resistant Enterococcus faecalis ATCC 51299 incubated fo 18 hrs followed by re-plating on tryptic soy agar plates at 37 degC for 18 hrs by broth microdilution assay; format: functional; details: ATCC 51299, 18 h
Staphylococcus aureus [17] = assay: Antibacterial activity against methicillin-resistant Staphylococcus aureus NRS384 USA300 after 18 hrs by broth microdilution assay; format: functional; details: NRS384 USA300, 18 h
Outline: as §1

Staphylococcus aureus [18] = assay: Antibacterial activity against vancomycin-resistant Staphylococcus aureus VRS10 after 18 hrs by broth microdilution assay; format: functional; details: VRS10, 18 h
Outline: as §1

Staphylococcus aureus [19] = assay: Antibacterial activity against methicillin-resistant Staphylococcus aureus NRS123 USA400 after 18 hrs by broth microdilution assay; format: functional; details: NRS123 USA400, 18 h
Outline: as §1

Staphylococcus aureus [20] = assay: Antibacterial activity against methicillin-resistant Staphylococcus aureus NRS386 after 18 hrs by broth microdilution assay; format: functional; details: NRS386, 18 h
Outline: as §1

Enterococcus faecium [21] = assay: Antibacterial activity against vancomycin-resistant Enterococcus faecium ATCC 700221 after 18 hrs by broth microdilution assay; format: functional; details: ATCC 700221, 18 h
Outline: as §1

Staphylococcus aureus [22] = assay: Bactericidal activity against vancomycin-resistant Staphylococcus aureus VRS10 incubated fo 18 hrs followed by re-plating on tryptic soy agar plates at 37 degC for 18 hrs by broth microdilution assay; format: functional; details: VRS10, 18 h
Listeria monocytogenes [23] = assay: Antibacterial activity against Listeria monocytogenes ATCC 19111 after 18 hrs by broth microdilution assay; format: functional; details: ATCC 19111, 18 h
Staphylococcus aureus [24] = assay: Bactericidal activity against methicillin-resistant Staphylococcus aureus NRS384 USA300 incubated fo 18 hrs followed by re-plating on tryptic soy agar plates at 37 degC for 18 hrs by broth microdilution assay; format: functional; details: NRS384 USA300, 18 h
Staphylococcus aureus [25] = assay: Antibacterial activity against vancomycin-resistant Staphylococcus aureus VRS12 after 18 hrs by broth microdilution assay; format: functional; details: VRS12, 18 h
Outline: as §1

Staphylococcus aureus [26] = assay: Antibacterial activity against methicillin-resistant Staphylococcus aureus NRS123 USA400 assessed as reduction in bacterial burden within 6 hrs by time kill assay; format: functional
Outline: as §2

Staphylococcus aureus [27] = assay: Bactericidal activity against methicillin-resistant Staphylococcus aureus NRS385 incubated fo 18 hrs followed by re-plating on tryptic soy agar plates at 37 degC for 18 hrs by broth microdilution assay; format: functional; details: NRS385, 18 h
Listeria monocytogenes [28] = assay: Selectivity ratio of MBC to MIC for Listeria monocytogenes ATCC 19111; format: functional
[29] = tested on: Staphylococcus epidermidis; assay: Antibacterial activity against methicillin-resistant Staphylococcus epidermidis NRS101 after 18 hrs by broth microdilution assay; format: functional; details: NRS101, 18 h
Outline: as §1

Staphylococcus aureus [30] = assay: Bactericidal activity against methicillin-resistant Staphylococcus aureus NRS119 incubated fo 18 hrs followed by re-plating on tryptic soy agar plates at 37 degC for 18 hrs by broth microdilution assay; format: functional; details: NRS119, 18 h
Staphylococcus aureus [31] = assay: Bactericidal activity against methicillin-resistant Staphylococcus aureus NRS123 USA400 incubated fo 18 hrs followed by re-plating on tryptic soy agar plates at 37 degC for 18 hrs by broth microdilution assay; format: functional; details: NRS123 USA400, 18 h
Streptococcus pneumoniae [32] = assay: Antibacterial activity against cephalosporin-resistant Streptococcus pneumoniae ATCC 51916 after 18 hrs by broth microdilution assay; format: functional; details: ATCC 51916, 18 h
Outline: as §1

Staphylococcus aureus [33] = assay: Antibacterial activity against methicillin-resistant Staphylococcus aureus NRS385 after 18 hrs by broth microdilution assay; format: functional; details: NRS385, 18 h
Outline: as §1

[34] = tested on: Staphylococcus epidermidis; assay: Bactericidal activity against methicillin-resistant Staphylococcus epidermidis NRS101 incubated fo 18 hrs followed by re-plating on tryptic soy agar plates at 37 degC for 18 hrs by broth microdilution assay; format: functional; details: NRS101, 18 h
Staphylococcus aureus [35] = assay: Bactericidal activity against vancomycin-resistant Staphylococcus aureus VRS12 incubated fo 18 hrs followed by re-plating on tryptic soy agar plates at 37 degC for 18 hrs by broth microdilution assay; format: functional; details: VRS12, 18 h
Staphylococcus aureus [36] = assay: Bactericidal activity against methicillin-sensitive Staphylococcus aureus NRS107 incubated fo 18 hrs followed by re-plating on tryptic soy agar plates at 37 degC for 18 hrs by broth microdilution assay; format: functional; details: NRS107, 18 h
Staphylococcus aureus [37] = assay: Bactericidal activity against methicillin-resistant Staphylococcus aureus NRS386 incubated fo 18 hrs followed by re-plating on tryptic soy agar plates at 37 degC for 18 hrs by broth microdilution assay; format: functional; details: NRS386, 18 h
Staphylococcus aureus [38] = assay: Antibacterial activity against methicillin-resistant Staphylococcus aureus NRS119 after 18 hrs by broth microdilution assay; format: functional; details: NRS119, 18 h
Outline: as §1

Staphylococcus aureus [39] = assay: Bactericidal activity against methicillin-sensitive Staphylococcus aureus ATCC 6538 incubated fo 18 hrs followed by re-plating on tryptic soy agar plates at 37 degC for 18 hrs by broth microdilution assay; format: functional; details: ATCC 6538, 18 h

SMILES: Cc1nc(-c2ccc(C(C)(C)C)cc2)sc1-c1ccnc(NCCN)n1
- inhibition (Staphylococcus aureus [1]): Dose-dependent effect
- Ratio (Staphylococcus aureus [2]): 1
- Vd at 5 µM [3]: 16.4 L
- MIC (Staphylococcus aureus [4]): 1.17 µg/mL (≈ 3.18 µM)
- Activity (Caco-2): Non-Toxic
- Activity (Staphylococcus aureus [5]): 64%
- Activity (Staphylococcus aureus [6]): Active
- Activity (Staphylococcus aureus [7]): 28%
- MIC (Staphylococcus aureus [8]): 4 µg/mL (≈ 10.9 µM)
- MIC (Staphylococcus aureus [9]): 4 µg/mL (≈ 10.9 µM)
- MIC (Streptococcus pneumoniae [10]): 2 µg/mL (≈ 5.44 µM)
- MIC (Enterococcus faecalis [11]): 16 µg/mL (≈ 43.5 µM)
- MBC (Streptococcus pneumoniae [12]): 16 µg/mL (≈ 43.5 µM)
- selectivity ratio at 2 h, 32 ug/ml [13]: 8 to 30
- MBC (Enterococcus faecium [14]): 8 µg/mL (≈ 21.8 µM)
- MBC (Streptococcus pneumoniae [15]): 16 µg/mL (≈ 43.5 µM)
- MBC (Enterococcus faecalis [16]): 16 µg/mL (≈ 43.5 µM)

SMILES: Cc1nc(-c2ccc(C(C)(C)C)cc2)sc1-c1ccnc(NC(=N)c2ccccn2)n1
- inhibition (Staphylococcus aureus [1]): Dose-dependent effect
- MIC (Staphylococcus aureus [17]): 4 µg/mL (≈ 9.33 µM)
- MIC (Staphylococcus aureus [18]): 2 µg/mL (≈ 4.67 µM)
- MIC (Staphylococcus aureus [19]): 2 µg/mL (≈ 4.67 µM)
- MIC (Staphylococcus aureus [4]): 0.78 µg/mL (≈ 1.82 µM)
- MIC (Staphylococcus aureus [20]): 2 µg/mL (≈ 4.67 µM)
- MIC (Enterococcus faecium [21]): 4 µg/mL (≈ 9.33 µM)
- MBC (Staphylococcus aureus [22]): 4 µg/mL (≈ 9.33 µM)
- MIC (Listeria monocytogenes [23]): 2 µg/mL (≈ 4.67 µM)
- Activity (Caco-2): Toxic
- MBC (Staphylococcus aureus [24]): 4 µg/mL (≈ 9.33 µM)
- Activity (Staphylococcus aureus [5]): 49%
- MIC (Staphylococcus aureus [25]): 4 µg/mL (≈ 9.33 µM)
- Activity (Staphylococcus aureus [26]): 3 log10CFU/ml
- MBC (Staphylococcus aureus [27]): 4 µg/mL (≈ 9.33 µM)
- Ratio (Listeria monocytogenes [28]): >3
- MIC [29]: 64 µg/mL (≈ 149 µM)
- MBC (Staphylococcus aureus [30]): 4 µg/mL (≈ 9.33 µM)
- Activity (Staphylococcus aureus [7]): 44%
- MIC (Staphylococcus aureus [8]): 64 µg/mL (≈ 149 µM)
- MBC (Staphylococcus aureus [31]): 2 µg/mL (≈ 4.67 µM)
- MIC (Staphylococcus aureus [9]): 2 µg/mL (≈ 4.67 µM)
- MIC (Streptococcus pneumoniae [10]): 8 µg/mL (≈ 18.7 µM)
- MIC (Streptococcus pneumoniae [32]): 4 µg/mL (≈ 9.33 µM)
- MIC (Enterococcus faecalis [11]): 64 µg/mL (≈ 149 µM)
- MIC (Staphylococcus aureus [33]): 4 µg/mL (≈ 9.33 µM)
- MBC [34]: > 64 µg/mL
- MBC (Staphylococcus aureus [35]): 4 µg/mL (≈ 9.33 µM)
- MBC (Staphylococcus aureus [36]): > 64 µg/mL
- MBC (Staphylococcus aureus [37]): 2 µg/mL (≈ 4.67 µM)
- MBC (Streptococcus pneumoniae [12]): 8 µg/mL (≈ 18.7 µM)
- MBC (Enterococcus faecium [14]): 32 µg/mL (≈ 74.7 µM)
- MBC (Streptococcus pneumoniae [15]): 4 µg/mL (≈ 9.33 µM)
- MBC (Enterococcus faecalis [16]): > 64 µg/mL
- MIC (Staphylococcus aureus [38]): 4 µg/mL (≈ 9.33 µM)
- MBC (Staphylococcus aureus [39]): 4 µg/mL (≈ 9.33 µM)
